pIC50, pKi: −log10 of the molar value.
Tests used:
Adenosine receptor A2b [1] = target: T1, Adenosine receptor A2b (Homo sapiens, UniProt P29275); format: functional, cell-based, CHO
T1 sequence (P29275 whole entry): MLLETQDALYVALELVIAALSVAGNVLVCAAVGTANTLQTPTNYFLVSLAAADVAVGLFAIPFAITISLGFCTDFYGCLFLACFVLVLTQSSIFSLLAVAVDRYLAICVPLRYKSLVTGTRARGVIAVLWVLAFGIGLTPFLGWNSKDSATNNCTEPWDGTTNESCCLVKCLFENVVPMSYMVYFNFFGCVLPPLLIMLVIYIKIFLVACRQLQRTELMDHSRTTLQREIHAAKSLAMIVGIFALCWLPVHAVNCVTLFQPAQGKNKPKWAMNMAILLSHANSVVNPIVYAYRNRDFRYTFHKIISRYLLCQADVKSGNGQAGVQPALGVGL

Adenosine receptor A2a [2] = target: T2, Adenosine receptor A2a (Homo sapiens, UniProt P29274); assay: Displacement of [3H]-ZM 241385 from human adenosine A2A receptor expressed in CHO cells after 60 mins by liquid scintillation counting; format: cell-based
T2 sequence (P29274 whole entry): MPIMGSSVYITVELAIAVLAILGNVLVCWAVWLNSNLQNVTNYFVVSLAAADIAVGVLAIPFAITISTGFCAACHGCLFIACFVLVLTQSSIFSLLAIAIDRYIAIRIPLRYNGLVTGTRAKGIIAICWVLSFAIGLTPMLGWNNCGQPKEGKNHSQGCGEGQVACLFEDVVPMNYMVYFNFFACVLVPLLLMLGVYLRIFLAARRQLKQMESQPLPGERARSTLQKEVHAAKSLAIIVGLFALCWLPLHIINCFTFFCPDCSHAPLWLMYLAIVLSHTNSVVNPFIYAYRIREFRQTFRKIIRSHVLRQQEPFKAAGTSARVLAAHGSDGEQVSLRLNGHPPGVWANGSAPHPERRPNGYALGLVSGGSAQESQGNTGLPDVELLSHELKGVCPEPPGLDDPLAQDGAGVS

Adenosine receptor A1 = target: T3, Adenosine receptor A1 (Homo sapiens, UniProt P30542); assay: Displacement of [3H]-DPCPX from human adenosine A1 receptor expressed in CHO cells after 120 mins by liquid scintillation counting; format: cell-based
T3 sequence (P30542 whole entry): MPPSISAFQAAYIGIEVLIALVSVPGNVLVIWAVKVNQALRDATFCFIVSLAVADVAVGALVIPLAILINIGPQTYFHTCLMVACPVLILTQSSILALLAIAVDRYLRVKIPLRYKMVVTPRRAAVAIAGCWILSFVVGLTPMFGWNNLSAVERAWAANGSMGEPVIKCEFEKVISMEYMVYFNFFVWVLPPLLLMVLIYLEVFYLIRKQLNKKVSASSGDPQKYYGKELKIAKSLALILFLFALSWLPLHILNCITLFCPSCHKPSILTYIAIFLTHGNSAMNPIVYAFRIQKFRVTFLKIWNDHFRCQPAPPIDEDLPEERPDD

Adenosine receptor A3 [3] = target: T4, Adenosine receptor A3 (Homo sapiens, UniProt P0DMS8); assay: Displacement of [3H]-MRE-3008-F20 from human adenosine A3 receptor expressed in CHO cells after 120 mins by liquid scintillation counting; format: cell-based
T4 sequence (P0DMS8 whole entry): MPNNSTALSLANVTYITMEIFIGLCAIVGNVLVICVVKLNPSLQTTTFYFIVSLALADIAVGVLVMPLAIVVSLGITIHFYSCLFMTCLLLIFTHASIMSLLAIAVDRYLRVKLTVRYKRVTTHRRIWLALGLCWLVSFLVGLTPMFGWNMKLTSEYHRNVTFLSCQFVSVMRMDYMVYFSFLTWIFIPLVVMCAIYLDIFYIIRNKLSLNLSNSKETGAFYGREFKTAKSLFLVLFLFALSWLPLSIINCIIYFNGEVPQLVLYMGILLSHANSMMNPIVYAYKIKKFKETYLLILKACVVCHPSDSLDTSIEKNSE

[4] = target: Adenosine receptor A2B (Homo sapiens) (UniProt P29275); details: CHO, at 1 µM
Adenosine receptor A2a [5] = target: T2, Adenosine receptor A2a; assay: Displacement of [3H]-ZM 241385 from human adenosine A2A receptor expressed in CHO cells at 1 uM after 60 mins by liquid scintillation counting; format: cell-based
[6] = target: T5, Adenosine receptor A3 (Homo sapiens) (UniProt P0DMS8); assay: Displacement of [3H]-MRE-3008-F20 from human adenosine A3 receptor expressed in CHO cells at 1 uM after 120 mins by liquid scintillation counting; format: cell-based
T5 sequence (whole entry): T4 sequence (P0DMS8 whole entry)
Method in brief: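 Membranes from hA3-CHO cells in 50 mM Tris HCl, 10 mM MgCl2, 1 mM EDTA, pH 7.4, pretreated with adenosine deaminase (2 IU/mL, 30 min, 37 °C). Incubation 120 min at 4 °C. Non-specific binding with unlabelled MRE3008F20. GF/B filtration.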

[7] = target: T6, Adenosine receptor A1 (Homo sapiens) (UniProt P30542); assay: Displacement of [3H]-DPCPX from human adenosine A1 receptor expressed in CHO cells at 1 uM after 120 mins by liquid scintillation counting; format: cell-based
T6 sequence (whole entry): T3 sequence (P30542 whole entry)
Method in brief: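 Percent inhibition at a single concentration of 1 nM [3H]DPCPX binding to hA1-CHO membranes in 50 mM Tris HCl, pH 7.4. Membranes were pretreated with 2 IU/mL adenosine deaminase for 30 min at 37 °C. Incubation was 120 min at 25 °C, and bound label was separated by GF/B glass-fibre filtration.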

Adenosine receptor A3 [8] = target: T4, Adenosine receptor A3; assay: Antagonist activity at human adenosine A3 receptor expressed in forskolin-stimulated CHO cells assessed as inhibition of Cl-IB-MECA-induced cAMP production by competition protein binding assay; format: functional, cell-based
Method in brief: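 CHO cells stably expressing human A3 receptor were harvested with dilute trypsin and preincubated for 10 min at 37 °C in pH 7.4 buffer with 2 IU/mL adenosine deaminase and the phosphodiesterase inhibitor Ro 20-1724. Antagonism of 100 nM Cl-IB-MECA was run with forskolin present. The reaction was stopped with cold 6% TCA and extracted with ether. cAMP was read against [3H]cAMP and bovine adrenal binding protein. IC50 came from sigmoid fitting.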

Adenosine receptor A2b [9] = target: T1, Adenosine receptor A2b; assay: biochemical

Row | pIC50 (Adenosine receptor A2b [1]) | pKi (Adenosine receptor A2a [2]) | pKi (Adenosine receptor A1) | pKi (Adenosine receptor A3 [3]) | inhibition [4] [%] | inhibition (Adenosine receptor A2a [5]) [%] | inhibition [6] [%] | inhibition [7] [%] | pIC50 (Adenosine receptor A3 [8]) | pKi (Adenosine receptor A2b [9]) | Compound
1 | 6.24 | 6.65 | 6.03 | 6.96 |  |  |  |  |  |  | COc1ccc(NC(=O)Nc2nc3cn(C)nc3c3nc(-c4ccco4)nn23)cc1
2 | < 6.00 | < 6.00 | 6.45 | 6.95 | 8 | 13 |  |  |  |  | Cn1cc2nc(NC(=O)Nc3ccncc3)n3nc(-c4ccco4)nc3c2c1
3 | 6.50 | 7.38 | 7.48 | 6.22 |  |  |  |  |  |  | Nc1nc2cnn(CCc3ccccc3)c2c2nc(-c3ccco3)nn12
4 | < 6.00 | < 6.00 | < 6.00 | < 6.00 | 4 | 4 | 1 | 6 |  |  | Cn1ncc2nc(N3CCOCC3)n3nc(-c4ccco4)nc3c21
5 | 7.05 | 7.52 | 7.46 | 7.26 |  |  |  |  |  |  | CCCn1cc2nc(N)n3nc(-c4ccco4)nc3c2c1
6 | 7.40 | 7.92 | 7.85 | 7.08 |  |  |  |  | 6.30 |  | CCCn1ncc2nc(N)n3nc(-c4ccco4)nc3c21
7 |  |  |  | < 5.00 |  |  |  |  |  |  | Nc1nc2c(cnn2CCc2ccccc2)c2nc(-c3ccco3)nn12 [SCH-58261]
8 | 6.91 | 7.17 | 6.89 | 7.21 |  |  |  |  |  |  | COc1ccc(NC(=O)Nc2nc3cnn(C)c3c3nc(-c4ccco4)nn23)cc1
9 | 6.26 | 6.17 | 6.12 | 6.50 |  |  |  |  |  |  | COc1ccc(NC(=O)Nc2nc3cn(CCc4ccccc4)nc3c3nc(-c4ccco4)nn23)cc1
10 | 7.51 | 8.44 | 8.00 | 6.13 |  |  |  |  |  |  | Cn1ncc2nc(N)n3nc(-c4ccco4)nc3c21
11 | 7.38 | 7.70 | 7.00 | 7.30 |  |  |  |  |  |  | Cn1cc2nc(N)n3nc(-c4ccco4)nc3c2c1
12 | 7.48 | 8.09 | 7.52 | 6.90 |  |  |  |  |  |  | Cn1cc2nc(N)n3nc(-c4ccco4)nc3c2n1
13 | 6.08 | 6.30 | 6.10 | 7.82 |  |  |  |  | 7.12 |  | COc1ccc(NC(=O)Nc2nc3cn(C)cc3c3nc(-c4ccco4)nn23)cc1
14 | 7.35 | 7.77 | 7.66 | 6.36 |  |  |  |  |  |  | CCCn1cc2nc(N)n3nc(-c4ccco4)nc3c2n1
15 | 6.23 | 6.91 | 7.07 | 6.10 |  |  |  |  |  |  | Nc1nc2cnn(CCCc3ccccc3)c2c2nc(-c3ccco3)nn12
16 | 7.57 | 8.04 | 8.31 | 6.50 |  |  |  |  |  |  | Nc1nc2cn(CCc3ccccc3)nc2c2nc(-c3ccco3)nn12

Row | pIC50 (Adenosine receptor A2b [1]) | pKi (Adenosine receptor A2a [2]) | pKi (Adenosine receptor A1) | pKi (Adenosine receptor A3 [3]) | inhibition [4] [%] | inhibition (Adenosine receptor A2a [5]) [%] | inhibition [6] [%] | inhibition [7] [%] | pIC50 (Adenosine receptor A3 [8]) | pKi (Adenosine receptor A2b [9]) | Compound
17 | 6.11 | 6.20 | 6.28 | 6.68 |  |  |  |  |  |  | COc1ccc(NC(=O)Nc2nc3cnn(CCc4ccccc4)c3c3nc(-c4ccco4)nn23)cc1
18 | 6.13 | 6.83 | 6.75 | 7.92 |  |  |  |  |  |  | COc1ccc(NC(=O)Nc2nc3cn(CCc4ccccc4)cc3c3nc(-c4ccco4)nn23)cc1
19 | < 6.00 | < 6.00 | < 6.00 | < 6.00 | 32 | 32 | 25 | 38 |  |  | COc1ccc(NC(=O)Nc2nc3cnn(CCCc4ccccc4)c3c3nc(-c4ccco4)nn23)cc1
20 |  |  |  | < 5.00 |  |  |  |  |  | < 5.00 | Nc1nc2c(cnn2CCCc2ccccc2)c2nc(-c3ccco3)nn12 [SCH-63390]
21 | < 6.00 | < 6.00 | < 6.00 | < 6.00 | 5 | 9 | 1 | 8 |  |  | Cn1ncc2nc(N3CCN(c4ccccc4)CC3)n3nc(-c4ccco4)nc3c21
22 | < 6.00 | 6.89 | 6.68 | 7.89 | 12 |  |  |  |  |  | COc1ccc(NC(=O)Nc2nc3cn(CCCc4ccccc4)cc3c3nc(-c4ccco4)nn23)cc1
23 | 7.49 | 7.70 | 7.21 | 6.79 |  |  |  |  |  |  | CCCn1ncc2nc(NC(=O)Nc3ccc(OC)cc3)n3nc(-c4ccco4)nc3c21
24 | 6.04 | 6.70 | 6.13 | 8.00 |  |  |  |  | 7.30 |  | CCCn1cc2nc(NC(=O)Nc3ccc(OC)cc3)n3nc(-c4ccco4)nc3c2c1
25 | < 6.00 | < 6.00 | < 6.00 | < 6.00 | 2 | 2 | 1 | 5 |  |  | CN1CCN(c2nc3cnn(C)c3c3nc(-c4ccco4)nn23)CC1
26 | 6.60 | 7.30 | 7.74 | 6.62 |  |  |  |  |  |  | Nc1nc2cn(CCCc3ccccc3)cc2c2nc(-c3ccco3)nn12
27 | 6.06 | 6.68 | 6.62 | 7.30 |  |  |  |  | 6.60 |  | CCCn1cc2nc(NC(=O)Nc3ccc(OC)cc3)n3nc(-c4ccco4)nc3c2n1
28 | 7.49 | 7.96 | 8.15 | 6.28 |  |  |  |  |  |  | Nc1nc2cn(CCCc3ccccc3)nc2c2nc(-c3ccco3)nn12
29 | 7.34 | 8.41 | 8.37 | 6.91 |  |  |  |  |  |  | Nc1nc2cn(CCc3ccccc3)cc2c2nc(-c3ccco3)nn12
30 | 6.04 | 6.92 | 7.92 | 6.29 |  |  |  |  |  |  | Cn1ncc2nc(NC3CCCCC3)n3nc(-c4ccco4)nc3c21
31 | < 6.00 | < 6.00 | < 6.00 | 6.09 | 31 | 31 |  | 35 |  |  | COc1ccc(NC(=O)Nc2nc3cn(CCCc4ccccc4)nc3c3nc(-c4ccco4)nn23)cc1

Reference: ChEMBL document CHEMBL1932966, “Pyrrolo- and pyrazolo-[3,4-e][1,2,4]triazolo[1,5-c]pyrimidines as adenosine receptor antagonists” (Bioorg Med Chem, 2012)
